The results in this text go back to ChEMBL document CHEMBL1134367, “Solid-phase synthesis and inhibitory effects of some pyrido[1,2-c]pyrimidine derivatives on leukocyte formations and experimental inflammation” (J Med Chem, 2001).

Broadly, the IC50 is the midpoint of a concentration-inhibition curve. The inhibition is the share of the control response that was lost under treatment.

In assay [1] the test system is Mus musculus. Description: Antiinflammatory activity, assessed by the carrageenan paw edema test in mice. It is filed as functional. The essentials:
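Mice dosed orally with compound at 20 mg/kg (reference at 10 mg/kg) in Tween 80/saline 1/99 v/v, 1 h before subplantar 3% w/v carrageenan (0.05 mL) in right hind paw. Paw volumes by plethysmometer at 1, 3 and 5 h; edema values at 3 h. Mean ± SEM, n 6-12; ANOVA with Dunnett's t-test.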
In general terms: Carrageenan injected into the paw causes an acute inflammation.

For assay [2], the species on record is Mus musculus. Description: PGE-2 level was assayed in RAW 264.7 macrophages after a 20h stimulation with LPS followed by incubation with compound and arachidonic acid for 2 hr. It counts as functional. In outline: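 RAW 264.7 cells first stimulated with LPS for 20 h, then washed and incubated 2 h with compound plus arachidonic acid. PGE₂ measured to assess COX-2 activity in intact cells.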

For assay [3], the species on record is Mus musculus. Description: PGE-2 levels were assayed in LPS stimulated RAW 264.7 macrophages for 20h in either presence or absence of compound. It counts as functional. The essentials:
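Murine RAW 264.7 cells grown in DMEM with 2 mM glutamine, antibiotics and 10% FBS. Cells at 2 × 10⁶/mL exposed to E. coli LPS 1 µg/mL, 37 °C, 20 h, with compound or vehicle. PGE₂ in supernatants by radioimmunoassay. […] Cytotoxicity checked by MTT reduction.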

Assay [4] relates to Mus musculus. Description: PGE-2 levels were assayed in inflamed paw after 5 hr carrageenan paw edema test in mice. It is filed as functional. The essentials: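 Carrageenan-injected mice (oral compound 1 h prior, Tween 80/saline vehicle) killed by cervical dislocation 5 h after carrageenan. Right hind paws homogenized and PGE₂ measured in homogenates; stomachs handled the same way. Mean ± SEM, n 6-12; ANOVA with Dunnett's t-test.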

Assay [5] is filed under the species Mus musculus. Description: Inhibitory activity against LPS stimulated RAW 264.7 macrophages. It is filed as functional. The following applies: RAW264.7. The essentials:
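Murine RAW 264.7 cells grown in DMEM with 2 mM glutamine, antibiotics and 10% FBS. Cells at 2 × 10⁶/mL exposed to E. coli LPS 1 µg/mL, 37 °C, 20 h, with compound or vehicle. PGE₂ in supernatants by radioimmunoassay. Cytotoxicity checked by MTT reduction.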

Assay [6] is described as follows: (§1) Inhibition of chemiluminescence generated by hypoxanthine/ xanthine oxidase was determined. The following applies: concentration not given here. Details: concentration or dose not given beside the values. The essentials: (§2)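 Cell-free superoxide made by the hypoxanthine/xanthine oxidase system, with chemiluminescence recorded.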
Assay [7] is filed under the species Homo sapiens. Description: Percent inhibition of neutrophils (chemiluminescence) was determined at 10 uM concentration in TPA-induced luminol chemiluminescence assay.
Assay [8] is described as follows: as §1. The following applies: concentration not given here. The essentials: as §2
Assay [9] is described as follows: Percentage inhibition of H/XO (chemiluminescence) was determined at 10 uM concentration. The essentials: as §2
Assay [10] is filed under the species Homo sapiens. Description: Percent inhibition of neutrophils (chemiluminescence) was determined at 10 uM concentration. It counts as functional. In outline:
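Purified human neutrophils at 2.5 × 10⁶ cells/mL with luminol 40 µM and TPA 1 µM; chemiluminescence recorded. Compounds tested at 10 µM; mean ± SEM.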

Turning to `CCOC(=O)c1cc2ccccn2/c(=N/c2ccc(F)cc2)n1`, the Edema in assay [1] worked out at 103.9 µL. For the same compound, the entries for the “PGE2 Level” value in assay [2], in [3] and in assay [4] were 8.9 ng/mL, 11.8 ng/mL and 82.5 ng/mL, respectively. The same compound had an IC50 in assay [5] of 1500 nM. For the same compound, the inhibition in [6] came to 49.6%. The compound further yielded an inhibition at 10 µM in assay [7] of 44.4%.
In the case of `CCOC(=O)c1cc2ccccn2c(=O)n1`, in assay [1], the Edema worked out at 121.9 µL. For the same compound, the “PGE2 Level” value was determined as 10.6 ng/mL in assay [2], 16.9 ng/mL in assay [3] and 85.4 ng/mL in [4]. The inhibition in [6] worked out at 26.6%. In addition, in assay [7], the inhibition at 10 µM amounted to 29.9%.
For `[S-]c1nc2ccccc2c2cccc[n+]12`, the PGE2 Level is 10.3 ng/mL in assay [2] and 16.9 ng/mL in assay [3]. In [8], the inhibition came out at 51.6%. In [7], this compound gave an inhibition at 10 µM of 53.7%.
`CCOC(=O)c1cc2ccccn2/c(=N/c2ccc(C)cc2)n1` displayed an Edema in [1] of 92.4 µL. Besides, the “PGE2 Level” value was found to be 13.5 ng/mL in assay [2], 13.3 ng/mL in [3] and 71 ng/mL in [4]. Inhibition in [5] was half-maximal at 1700 nM (IC50). For the same compound, in assay [9], the inhibition stood at 49.1%. The compound further gave an inhibition at 10 µM in [10] of 31.1%.
In [1], `CS(=O)(=O)Nc1ccc([N+](=O)[O-])cc1OC1CCCCC1` [NS-398] gave an Edema of 97.2 µL. The PGE2 Level in [2] turned out to be 2.1 ng/mL; in [3] it was 3.7 ng/mL; in assay [4], 53 ng/mL. Besides, half-maximal inhibition in [5] (IC50) was put at 2.1 nM.
`CCOC(=O)c1cc2ccccn2c(=S)n1` had an Edema in assay [1] of 105.2 µL. In addition, the “PGE2 Level” value in assay [2] was determined as 8.2 ng/mL; in [3] it was 12.8 ng/mL; in assay [4] it was 89.7 ng/mL. It took 1700 nM to reach half-maximal inhibition in assay [5] (IC50). In assay [6], the inhibition was determined as 43.3%. Moreover, the inhibition at 10 µM in assay [7] was 51.8%.
With `CCOC(=O)c1cc2ccccn2/c(=N/c2ccc(OC)cc2)n1`, the Edema in [1] was 91.6 µL. The “PGE2 Level” value came to 9.6 ng/mL in assay [2], 12 ng/mL in assay [3] and 78.7 ng/mL in assay [4]. In assay [5], this compound came in with an IC50 of 3500 nM. The same compound displayed an inhibition in assay [9] of 93.3%. The compound further returned an inhibition at 10 µM in [7] of 75.9%.
The compound `CCOC(=O)c1cc2ccccn2/c(=N/c2ccccc2)n1` gave an Edema in [1] of 82.2 µL. Further, the “PGE2 Level” value stood at 11 ng/mL in assay [2], 10.9 ng/mL in assay [3] and 70.6 ng/mL in assay [4]. The compound further showed an inhibition in [9] of 57.1%. The inhibition at 10 µM in assay [10] turned out to be 52.3%.
`CCOC(=O)c1cc2ccccn2/c(=N/c2ccc(Cl)cc2)n1` gave an Edema in assay [1] of 102 µL. In addition, the “PGE2 Level” value was determined as 10.6 ng/mL in [2], 8.2 ng/mL in assay [3] and 83.3 ng/mL in [4]. In [5], this compound had a concentration for half-maximal inhibition (IC50) of 400 nM. The same compound yielded an inhibition in [6] of 31.3%. Also, the inhibition at 10 µM in assay [7] was determined as 38.8%.
For `CCOC(=O)c1cc2ccccn2/c(=N/c2ccc(Br)cc2)n1`, the Edema in [1] is 80.8 µL. The “PGE2 Level” value in assay [2] is 9.5 ng/mL; in assay [3], 14.8 ng/mL; in assay [4], 76.9 ng/mL. Also, the inhibition in [6] was determined as 32.2%. The compound further displayed an inhibition at 10 µM in assay [7] of 24.8%.
